Non-standard residues stand in square brackets, D forms with d. Residues, ends and D or L forms follow the SMILES beside them. Dmt = Cc1cc(O)cc(C)c1C[C@H](N)C(=O)O; Tic = O=C(O)[C@@H]1Cc2ccccc2CN1
Legend:
Rattus norvegicus = species on record: Rattus norvegicus; experiment: Ratio of binding affinities for opioid receptors delta 1 and mu 1
How it was run: (§1)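 Ki values given as the mean ± SE of four to seven experiments; selectivity expressed as Kiδ/Kiμ.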

[1] = Binding affinity for rat brain opioid receptor delta 1; how it was run: as §1
[2] = Binding affinity for rat brain opioid receptor mu 1; how it was run: as §1
Mus musculus [3] = species on record: Mus musculus; experiment: Percent antagonism was evaluated relative to morphine in mice using naloxone; assay type: functional
Mus musculus [4] = species on record: Mus musculus; experiment: Minimum effective dose showing antinociception activity in mice; assay type: functional
How it was run: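 Minimum effective dose (nmol) for antinociception in mice after intracerebroventricular administration, measured by tail-flick and hot-plate tests.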

Mus musculus [5] = experiment: Analgesia was determined by hotplate (HP) test relative to morphine in mice after antinociception of intracerebroventricularly (icv) administration; assay type: functional
Mus musculus [6] = experiment: Analgesia was determined by tail-flick (TF) test relative to morphine in mice after antinociception of intracerebroventricularly (icv) administration;Range 0.48-0.55; assay type: functional
Mus musculus [7] = experiment: Analgesia was determined by tail-flick (TF) test relative to morphine in mice after antinociception of intracerebroventricularly (icv) administration;Range 1.3-1.7; assay type: functional
Mus musculus [8] = experiment: Analgesia was determined by hotplate (HP) test relative to morphine in mice after antinociception of intracerebroventricularly (icv) administration;Range-0.64?0.85; assay type: functional

Compound	Ratio (Rattus norvegicus)	Ki [1] [µM]	Ki [2] [µM]	Antagonism (Mus musculus [3]) [%]	MED (Mus musculus [4]) [nM]	Activity (Mus musculus [5]) [%]	Activity (Mus musculus [6]) [%]	Activity (Mus musculus [7]) [%]	Activity (Mus musculus [8]) [%]
Cc1cc(O)cc(C)c1C[C@H](N)C(=O)NCCN	338	3.65	0.0108						
Cc1cc(O)cc(C)c1C[C@H](N)C(=O)NCN	13.4	2.41	0.18						
CCCNC(=O)[C@@H](N)Cc1c(C)cc(O)cc1C	9.82	0.166	0.0169						
CCNC(=O)[C@@H](N)Cc1c(C)cc(O)cc1C	41.6	0.649	0.0156						
Cc1cc(O)cc(C)c1C[C@H](N)C(=O)N1Cc2ccccc2C[C@H]1C(=O)O (H-[Dmt]-[Tic]-OH)	6.6e-07		3.22						
Cc1cc(O)cc(C)c1C[C@H](N)C(=O)NC12CC3CC(CC(C3)C1)C2	0.27	0.208	0.767						
Cc1cc(O)cc(C)c1C[C@H](N)C(=O)NC(C)C	22	0.492	0.0224						
Cc1cc(O)cc(C)c1C[C@H](N)C(=O)O	1.55	46.5							
Cc1cc(O)cc(C)c1C[C@H](N)C(N)=O	13	1.47		100	200	0.26	0.55		
Cc1cc(O)cc(C)c1C[C@H](N)C(=O)Nc1cccc2ccccc12	0.054	0.0528	0.966						
Cc1cc(O)cc(C)c1C[C@H](N)C(=O)NC1CCCCC1	1.71	0.197	0.115						
Cc1cc(O)cc(C)c1C[C@H](N)C(=O)NC1C2CC3CC(C2)CC1C3 (some centres undefined)	0.23	0.175	0.746						
Cc1cc(O)cc(C)c1C[C@H](N)C(=O)NCC(=O)O	0.43	1.15	2.7						
Cc1cc(O)cc(C)c1C[C@H](N)C(=O)NC(C)(C)C	14.8	0.531	0.036						
CONC(=O)[C@@H](N)Cc1c(C)cc(O)cc1C	26.3	4.58	0.174						
CNC(=O)[C@@H](N)Cc1c(C)cc(O)cc1C	61.7	0.46	0.00745	73	30			1.7	0.85
Cc1cc(O)cc(C)c1C[C@H](N)C(=O)NCCO	28.1	0.455	0.0162						
Cc1cc(O)cc(C)c1C[C@H](N)C(=O)NO	5.58	9.49							
Cc1cc(O)cc(C)c1C[C@H](N)C(=O)Nc1ccccc1	0.069	0.12	1.73						
Cc1cc(O)cc(C)c1C[C@H](N)C(=O)NCCC(=O)O	1	0.328	0.329						
